High-throughput results deposited in PubChem BioAssay by SRMLSC.
Ecoli WT growth: blocks growth of wild type E. coli BW25113. E. coli BW25113 growth inhibition, OD600. 20,000 tested, 0.05% active. inhibition, % at 10 µM; in the data active means inhibition above about 40%;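 further: bacteria exposed to compound for 20 hours at 37 °C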
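System: bacterial strain in a whole-cell growth screen; medium: LB broth with 50 µg/mL kanamycin; detection: absorbance at 615 nm; schedule: 20 h exposure, 37 °C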
* hit, by the source's call. Not all results are given here.

SMILES	Ecoli WT growth
COc1ccc(OC)c(S(=O)(=O)N2CCC(C(=O)N3CCc4ccccc4C3)CC2)c1	-23
CCOC(=O)c1ccc(-c2c(C(=O)OCC)oc3cc(O)c(CC)cc3c2=O)o1	-2
CCOC(=O)Cc1csc2nc3sc(C)c(C)c3c(=O)n12	-10
Cc1oc2cc3c(C(=O)OCCN(C)C)c(C)oc3cc2c1C(=O)OCCN(C)C	6
CCCC1C(C#N)=C(N)Oc2n[nH]c(C(C)(C)C)c21 (stereo not drawn)	16
COc1ccc(/C(O)=C2/C(=O)C(=O)N(CCCN(C)C)C2c2ccco2)cc1Cl (stereo not drawn)	-2
COc1ccc(OC)c2[nH]c(=O)c(CCNC(=O)CC(C)C)cc12	2
O=C(Nc1ccc(N2C(=O)C3C4C=CC(C4)C3C2=O)cc1)Nc1cccnc1 (stereo not drawn)	-5
CCOC(=O)COc1ccc2c(c1)c(C(=O)OCC)c(C)n2CC	-23
CCCC(=O)Nc1cnc(NC(=O)c2cccc(F)c2)cc1C	14
O=C1c2ccccc2C(=O)N1Cc1nc2ccccc2c(=O)n1CCN1CCOCC1	-2
O=C(c1cnn2c(C(F)(F)F)cc(-c3ccco3)nc12)N1CCc2ccccc2C1	3
Cc1ccc2nsnc2c1S(=O)(=O)N1CCN(Cc2ccc3c(c2)OCO3)CC1	-3
Cc1ccc(CNC(=O)CSc2nc(N3CCCCC3)nc(N3CCCCC3)n2)cc1	-16
CC1CCc2cc(F)cc3c(O)c(C(=O)NCC4CCCO4)c(=O)n1c23 (stereo not drawn)	7
O=C(CSc1nc2ccccc2[nH]1)NCCCn1ccnc1	-20
CCN1CCN(C(=O)Nc2cccc(C(F)(F)F)c2)CC1	-11
c1ccc(CNn2nnnc2-c2ccccc2)cc1	1
Cn1c(=O)c2c(nc3sccn32)n(C)c1=O	13
CCOC(=O)c1sc2nc(SCC#N)n(CCCN3CCCC3=O)c(=O)c2c1C	-4
O=C(CCSc1nc(-c2ccco2)cc(C(F)(F)F)n1)N1CCCc2ccccc21	-14
CCOC(=O)c1sc(C)c2c1NC(C)(c1cccs1)NC2=O (stereo not drawn)	10
CCOC(=O)c1cn(CC)c2cc(N3CCOCC3)c(F)cc2c1=O	16
Cc1cc(C)c(N2CCN(S(=O)(=O)N3CCCCCC3)CC2)c(C)c1	-14
CCSc1ccccc1C(=O)NCc1ccc2c(c1)OCO2	-9
SMILES	Ecoli WT growth
COc1cc(OC)cc(C(=O)N2c3ccc(F)cc3CCC2C)c1 (stereo not drawn)	1
COc1ccc(F)cc1S(=O)(=O)Nc1ccc(C)cc1	5
CCOC(=O)CSC1=C(C#N)C(=O)NC2(CCCCC2)S1	5
CC1(C)SC2[C@H](NC(=O)C(NC(=O)N3CCNC3=O)c3ccccc3)C(=O)N2C1C(=O)O (stereo partly drawn)	-5
COC(=O)c1ccc(-c2ccc(CNCC(O)c3ccccc3)o2)cc1 (stereo not drawn)	0
CN1CCc2nc(SCC(=O)Nc3ccc(F)cc3)c(C#N)cc2C1	16
CS(=O)(=O)N(CCc1ccccc1)CC(=O)NCc1cccnc1	-19
CCCCCCC1/C(=N/O)CCC1C(=O)OC (stereo not drawn)	-5
COc1cc(-c2ccc(NC(=O)CN3CCCCC3)c(OC)c2)ccc1NC(=O)CN1CCCCC1	-15
O=C1CSC(c2cn(-c3ccccc3)nc2-c2cccs2)N1CC1CCCO1 (stereo not drawn)	-2
COc1ccccc1C1CC(c2ccc(Cl)cc2)Nc2ncnn21 (stereo not drawn)	-14
O=C1CC(NC23CC4CC(CC(C4)C2)C3)C(=O)N1c1ccc2c(c1)OCO2 (stereo not drawn)	-23
CCOc1ccccc1C(=O)N1CCCCC1C (stereo not drawn)	-4
COc1ccc(OC)c(S(=O)(=O)N2c3cc(F)ccc3CCC2C)c1 (stereo not drawn)	-25
COc1cc(CNc2ccc(N3CCOCC3)c(C(=O)O)c2)ccc1OCC(N)=O	6
CCn1cc(C(=O)NCc2ccco2)c(=O)c2cc(F)c(N3CCN(C(=O)c4ccco4)CC3)cc21	10
CCn1cc(C(=O)O)c(=O)c2ccc(C)nc21	26
CC(C(=O)N1c2ccc(F)cc2CCC1C)N1C(=O)c2ccccc2C1=O (stereo not drawn)	4
COC(=O)c1ccccc1NC(=O)C1CC(=O)N(C2CCCCC2)C1 (stereo not drawn)	-19
C/C=C(\CS(=O)(=O)c1ccccc1)S(=O)(=O)c1ccccc1	-1
O=C(Nc1ccc(N2CCOCC2)c(F)c1)c1ccncc1	10
O=C(NCc1ccncc1)Nc1ccc(F)cc1	-13
O=c1[nH]c(=O)n([C@H]2C[C@H](O)[C@@H](CO)O2)cc1F	17
Cc1cc(C)c2c(CC(=O)N(CCC#N)Cc3cccnc3)coc2c1	-20
COc1ccc(OC)c(S(=O)(=O)N2CCN(c3c(C)cccc3C)CC2)c1	0
Cc1ccc(Cl)cc1N1CCN(CC(=O)Nc2ccc3[nH]c(=O)[nH]c3c2)CC1	10
O=C(CSc1nnc(Cn2c(=O)sc3ccccc32)n1-c1ccccc1)Nc1nccs1	15
O=C1C2C(C(=O)N1Cc1cccnc1)C1C=CC2C12CC2 (stereo not drawn)	-21
CCOC(=O)C1CSC(CC(=O)Nc2ccc(Cl)cc2)C(=O)N1 (stereo not drawn)	-3
O=C(NCc1cccs1)c1csc2ccccc12	-15
